# V1R ag counter – agonists of human V1a receptor, primary screen, counter-screen for OXTR agonist project, fluorescence, CHO-V1R cells. AID 2797, 2010. Fluo-8 calcium fluorescence, agonist mode; 0% DMSO, 100% 3 nM vasopressin. 0.25% of 320,000 active. activation, % at 3 µM. Vasopressin V1a receptor (Homo sapiens), P37288;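 active = activation above the mean activation of all tested compounds plus 3 SD, per screening run, cut at about 20% in these data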;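 note: signal is peak over basal fluorescence ratio across a 100 second FLIPR read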
# OXTR ag – human OXTR agonists, primary screen, fluorescence, CHO-OTR cells, Fluo-8 calcium; Oxytocin receptor (Homo sapiens), P30559; 0.32% of 320,000 active; Fluo-8 calcium fluorescence; normalized: DMSO 0%, oxytocin 100%; activation, % at 3 µM; AID 2435, 2010;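 active = activation above the mean of all tested compounds plus 3 SD, cutoff set per screening run, cut at about 20% in these data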;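 note: peak over basal fluorescence ratio from a 100 s FLIPR kinetic read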
# TAAR1 agonist – human TAAR1 agonists, primary screen, Fluo-8 calcium fluorescence, CHO RD-HGA16 cells; Trace amine-associated receptor 1 (Homo sapiens), Q96RJ0; vehicle wells 0%, saturating PEA agonist 100%; activation, % at 3 µM; 0.99% of 360,000 active; AID 624467, 2012;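 active = activation above the mean activation of all test compounds in the run plus 3 SD, cut at about 38% in these data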
# Target sequence (Q96RJ0 whole entry, looked up): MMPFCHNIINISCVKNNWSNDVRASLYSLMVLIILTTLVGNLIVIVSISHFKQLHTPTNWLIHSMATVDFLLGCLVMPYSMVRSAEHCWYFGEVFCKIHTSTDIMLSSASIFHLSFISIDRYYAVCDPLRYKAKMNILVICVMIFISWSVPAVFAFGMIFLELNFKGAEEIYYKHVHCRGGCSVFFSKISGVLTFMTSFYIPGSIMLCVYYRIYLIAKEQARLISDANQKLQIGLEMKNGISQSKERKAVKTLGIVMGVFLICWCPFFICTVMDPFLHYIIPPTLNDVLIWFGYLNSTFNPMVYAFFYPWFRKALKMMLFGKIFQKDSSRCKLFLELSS
#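 Benchmarks: low control DMSO, high control PEA (EC100); System: CHO RD-HGA16 cells carrying human TAAR1 plus Gα16; Detection: Fluo-8 fluorescence, 5 s baseline then 140 s kinetic read; Schedule: 17-24 h plating, Fluo-8 75 min 37 °C, 30 min RT; Read-out basis: % activation from peak over basal fluorescence ratio, DMSO-to-PEA scaled.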
# TAAR1 antag – human TAAR1 antagonists, primary screen, Fluo-8 calcium fluorescence, CHO RD-HGA16 cells; 1.5% of 360,000 active; inhibition, % at 3 µM; antagonist; AID 624466, 2012;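 active = inhibition above a per-plate cutoff, the mean inhibition of test compounds on that plate plus 3 SD, cut at about 49% in these data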;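 note: 0% = DMSO plus EC80 beta-PEA response and 100% = DMSO alone without agonist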
#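 test system = CHO RD-HGA16 cells bearing hTAAR1 | replication = singlicate | controls = DMSO-only wells and EC80 β-PEA-stimulated wells | reagent = EC80 β-phenethylamine stimulus | read-out basis = percent inhibition of PEA-evoked calcium signal, max/basal emission ratio | schedule = seeding 17-24 h prior, 75-min 37 °C, 30-min RT dye loading | signal = kinetic Fluo-8 calcium fluorescence measurement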
# OXTR potentiator – human OXTR potentiators, primary screen, fluorescence, CHO-OTR cells, Fluo-8 calcium | Oxytocin receptor (Homo sapiens), P30559 | Fluo-8 calcium fluorescence, potentiator mode; 0% = oxytocin EC15, 100% = EC100 | activation, % at 3 µM | 0.061% of 320,000 active | AID 2445, 2010;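 active = activation above that plate's cutoff, the mean activation of tested compounds plus 3 SD, cut at about 6.6% in these data, passing the limit was not always enough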;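 note: 100% uses oxytocin at 75 nM as the full agonist control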
#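 System: human OTR in CHO cells / Also added: sub-maximal oxytocin, roughly EC15 / Control set: EC15 oxytocin low, 75 nM oxytocin high / Schedule: 6 min compound pre-incubation at room temperature, 100 s kinetic read / Compound: single-point 3.0 µM / Replication: singlicate / Technique: Fluo-8 calcium dye fluorescence / Read-out basis: % activation of max/min ratio relative to oxytocin controls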
# TAAR1 ag confirm – human TAAR1 agonists, retest of hits, confirmation, Fluo-8 calcium fluorescence, CHO RD-HGA16 cells; shares compounds with TAAR1 agonist; AID 651783, 2012; 82% of 2,400 active; activation, % at 3 µM; scaled: DMSO 0%, maximal phenethylamine 100%;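 active = activation above a cutoff set at the run's mean compound activation plus 3 SD, cut at about 39% in these data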
# Ga16 nonsel ag – nonselective calcium mobilization agonists, CHO-Ga16 cells, counter-screen for hTAAR1 agonist project, cell-based, fluorescence, CHO-Ga16 parental line; AID 651787, 2012; activation, % at 3 µM; Fluo-8 calcium fluorescence; normalized to maximal ATP response, DMSO zero; 50% of 2,400 active; shares compounds with TAAR1 agonist;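 active = activation above the run cutoff, the mean activation over all tested wells plus 3 SD, cut at about 12% in these data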;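 note: 0% = DMSO wells and 100% = maximal ATP response on the peak over basal ratio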
# TAAR1 desens – TAAR1 desensitization by agonist hits, confirmation, counter-screen for TAAR1 agonist project, cell-based, fluorescence, tachyphylaxis | 46% of 2,400 active | inhibition, % at 3 µM | AID 651951, 2012 | shares compounds with TAAR1 agonist | CHO RD-HGA16 hTAAR1, Fluo-8 calcium, beta-PEA response inhibition;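 active = inhibition above the run cutoff, the mean inhibition of all test compounds plus 3 SD, cut at about 49% in these data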;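 note: beta-PEA stimulus applied at its EC80; loss of beta-PEA calcium signal after compound pretreatment read as receptor desensitization; 0% = DMSO with beta-PEA at EC80 and 100% = DMSO alone without agonist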
# Ga16 antag count – inhibition of ATP-evoked calcium response in CHO-Ga16 cells, counter-screen for TAAR1 agonist project, cell-based, fluorescence | CHO-Ga16 ATP-induced calcium, Fluo-8 fluorescence | inhibition, % at 3 µM | shares compounds with TAAR1 agonist | 39% of 2,400 active;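 active = inhibition above the plate's mean compound inhibition plus 3 SD, computed per plate, cut at about 22% in these data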;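 note: 0% = EC80 ATP with DMSO and 100% = DMSO wells without ATP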
# The depositor's hits bear a star; / = not tested or not shown; ! = a repeat was not active. Hits are enriched below; roughly 2.3% of the tested compounds scored in any of these assays.
SMILES,V1R ag counter,OXTR ag,TAAR1 agonist,TAAR1 antag,OXTR potentiator,TAAR1 ag confirm,Ga16 nonsel ag,TAAR1 desens,Ga16 antag count
O=C(Nc1ccc2c(c1)OCO2)c1n[nH]c(=O)c2ccccc12,-1,0,-3,12,-4,/,/,/,/
Cc1ccc(Nc2cc(C)nc(N3CCOCC3)n2)cc1,-1,-2,42*,-6,-5,35,1,19,6
Cc1ccc(-c2nc3c(Cl)cc(Cl)cc3c(=O)n2O)cc1,66*,23*,80*,39,-21,49*,52*,19,18
O=C(CSCc1c(F)cccc1Cl)NCCc1ccccc1,1,-2,43*,12,-1,80*,1,39,-2
CCC(=O)NNC(=O)c1cc(COc2cc(Cl)cc(Cl)c2)on1,2,4,55*,19,-4,40*,21*,21,16
NC(=S)NNC(=O)C12CC3CC(CC(C3)C1)C2,23*,34*,140*,80*,-17,136*,108*,102*,94*
CCOC(=O)[C@]12CCC=C1N(Cc1ccc3c(c1)OCO3)C(=O)[C@H](CC(=O)NCCCCc1ccccc1)C2,/,/,6,8,/,/,/,/,/
Fc1ccc(Nc2nc(N3CCOCC3)c3ccccc3n2)cc1,2,2,65*,63*,-8,65*,7,42,16
COc1ccccc1-c1csc(NC(=O)c2cc(-c3cccs3)nc3ccccc23)n1,0,0,2,10,-9,/,/,/,/
Cc1ccc(OCCN(C)C(=O)C2CCC(=O)N(Cc3ccccc3F)C2)cc1 (stereo not given),2,1,0,-9,-2,/,/,/,/
COc1ccc(CNC(=O)C(c2cccs2)N(C(=O)c2csnn2)C2CC2)cc1 (stereo not given),-1,-2,6,16,0,/,/,/,/
Cn1c(=O)c(C(=O)COc2ccc(C#N)cc2)c(N)n(Cc2ccccc2)c1=O,28*,32*,119*,50*,-38,100*,52*,49*,27*
c1ccc(CCNc2c3c(nc4ncnn24)CCC3)cc1,5,7,62*,9,-12,90*,7,38,6
CC(CCc1ccccc1)NCC#N (stereo not given),2,1,53*,-15,-3,51*,0,8,6
O=C(COC(=O)COc1ccccc1)Nc1cccc([N+](=O)[O-])c1,0,2,2,-14,-11,/,/,/,/
CN1CCN(C2=Cc3ccccc3Sc3cc(F)c(Cl)cc32)CC1,2,0,46*,2,-8,38*,16*,19,24*

# From PubChem
